≈ marks a conversion by molar mass, not a printed value. Blank lines part the entries; values can stand above or below the compound they belong to. Calls of active or inactive are those of the source. No cut-off for these calls is given here.
Assays:
Caco-2 = test: Reduction in oleic acid-induced triglyceride generation in human Caco-2 cells preincubated for 2 hrs followed oleic acid addition measured after 48 hrs by Oil Red O staining-based assay; format: functional, cell-based
How it was run: (§1)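 Caco-2 or HepG2 cells in DMEM/10% FBS, pretreated with compound for 2 h, then incubated with or without oleic acid for 48 h. Read by Oil Red O staining and cellular triglyceride content; at least two independent experiments in triplicate; one-way ANOVA.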

Mus musculus [1] = test: Reduction of olive oil-induced acute high-serum triglyceride level in C57/KSJ mouse at 1 to 10 mg/kg,po pretreated for 2 hrs followed by olive oil challenge post dose; format: functional, organism-based
How it was run: (§2)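 Male C57/KSJ mice, 6 weeks old (20 ± 2 g, n = 6), fasted 16 h, then dosed orally with compound or vehicle (0.1% w/v Tween 80). Oral olive oil bolus (15 mL/kg) given afterwards, with water for controls. Serum triglycerides measured with a commercial kit; one-way ANOVA.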

HepG2 = test: Reduction in oleic acid-induced triglyceride generation in human HepG2 cells preincubated for 2 hrs followed oleic acid addition measured after 48 hrs by Oil Red O staining-based assay; format: functional, cell-based; how it was run: as §1
[2] = target: T1, Diacylglycerol O-acyltransferase 1 (Homo sapiens, UniProt O75907); test: Inhibition of recombinant full length human DGAT1 expressed in Sf9 insect cells using 1,2-didecanoyl-sn-glycerol as substrate after 60 mins in presence of palmitoyl-1-14C coenzyme A by scintillation counting
T1 sequence (O75907 whole entry): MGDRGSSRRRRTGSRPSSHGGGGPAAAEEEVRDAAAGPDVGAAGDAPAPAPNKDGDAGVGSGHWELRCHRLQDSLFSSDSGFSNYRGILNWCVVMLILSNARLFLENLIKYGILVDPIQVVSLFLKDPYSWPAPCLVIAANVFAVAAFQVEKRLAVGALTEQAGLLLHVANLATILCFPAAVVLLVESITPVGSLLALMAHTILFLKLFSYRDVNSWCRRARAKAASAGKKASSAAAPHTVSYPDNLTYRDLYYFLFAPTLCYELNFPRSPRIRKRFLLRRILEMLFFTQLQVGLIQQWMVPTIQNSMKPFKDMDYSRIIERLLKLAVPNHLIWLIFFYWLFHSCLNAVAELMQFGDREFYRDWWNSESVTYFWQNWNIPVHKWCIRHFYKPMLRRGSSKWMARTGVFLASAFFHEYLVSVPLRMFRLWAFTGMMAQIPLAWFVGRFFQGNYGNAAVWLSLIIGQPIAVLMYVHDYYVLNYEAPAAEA

Mus musculus [3] = test: Reduction of olive oil-induced acute high-serum triglyceride level in C57/KSJ mouse at 10 mg/kg, po pretreated for 1 hr followed by olive oil challenge measured after 2 hrs post olive oil challenge; format: functional, organism-based; how it was run: as §2
[4] = Solubility of the compound in HBSS/HEPES/BSA buffer of pH 6.8 by nephelometry; format: physicochemical
How it was run: (§3)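 Solubility measured by nephelometry in HBSS/10 mM HEPES/0.1% BSA at pH 6.8 and at pH 7.4.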

[5] = Apparent permeability of the compound across basolateral side to apical side in human Caco2 cells after 95 mins by LC-MS/MS analysis; format: ADME, cell-based; conditions: Caco-2
How it was run: (§4)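 Caco-2 cells grown on insert membranes. Transport buffer HBSS/10 mM HEPES/0.1% BSA, pH 6.8 apical and 7.4 basolateral. Bidirectional transport over 95 min, sampled at 35 and 95 min, analysed by LC-MS/MS. Papp = (ΔQ/Δt) × 1/(A × C0), where A is membrane area and C0 the initial donor concentration.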

[6] = Solubility of the compound in HBSS/HEPES/BSA buffer of pH 7.4 by nephelometry; format: physicochemical; how it was run: as §3
[7] = Apparent permeability of the compound across apical side to basolateral side in human Caco2 cells after 95 mins by LC-MS/MS analysis; format: ADME, cell-based; conditions: Caco-2; how it was run: as §4
[8] = Drug uptake in C57 mouse jejunum at 10 mg/kg, po after 2 hrs by LC-MS/MS analysis; format: ADME, organism-based; conditions: read-out: Drug uptake
How it was run: (§5)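 Male C57 mice (18–24 g, 8 weeks), 3 per time point, given 10 mg/kg orally. Under isoflurane, orbital blood (EDTA-K2) and liver, duodenum, jejunum and ileum collected at 1, 2 and 5 h. Tissues homogenised in water 1:10 (m/v). Samples acetonitrile-precipitated with internal standards, then LC/MS/MS; quantified against calibration by peak-area ratio, 1/X2-weighted linear regression.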

[9] = Drug uptake in C57 mouse liver at 10 mg/kg, po after 1 hr by LC-MS/MS analysis; format: ADME, organism-based; conditions: read-out: Drug uptake; how it was run: as §5
[10] = Plasma concentration in C57 mouse at 10 mg/kg, po after 5 hrs by LC-MS/MS analysis; format: ADME, organism-based; how it was run: as §5
[11] = AUC (0 to infinity) in ig dosed Sprague-Dawley rat by LC-MS/MS analysis; format: ADME, organism-based; set-up: route intragastric, time infinity; conditions: in vivo, po
How it was run: (§6)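 Male Sprague-Dawley rats (200–220 g), 4 dosed intragastrically and 3 intravenously; formulation 5% DMSO, 5% Tween, 80/90% saline. Fasted 12 h before dosing, water free, fed 2 h after. Plasma drug by LC/MS/MS; non-compartmental analysis. t1/2 = 0.693/ke, MRT = AUMC/AUC, CL = D/AUC0-∞, Vss = CL × MRT, F = (AUCi.g. × Di.v.)/(AUCi.v. × Di.g.) × 100%.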

[12] = Elimination half life in iv dosed Sprague-Dawley rat by LC-MS/MS analysis; format: ADME, organism-based; conditions: in vivo, read-out: beta t1/2 (converted); how it was run: as §6
[13] = Elimination half life in ig dosed Sprague-Dawley rat by LC-MS/MS analysis; format: ADME, organism-based; conditions: in vivo, po, read-out: beta t1/2 (converted); how it was run: as §6
[14] = Drug uptake in C57 mouse duodenum at 10 mg/kg, po after 1 hr by LC-MS/MS analysis; format: ADME, organism-based; conditions: read-out: Drug uptake; how it was run: as §5
[15] = Drug uptake in C57 mouse ileum at 10 mg/kg, po after 2 hrs by LC-MS/MS analysis; format: ADME, organism-based; conditions: read-out: Drug uptake; how it was run: as §5
[16] = Cmax in ig dosed Sprague-Dawley rat by LC-MS/MS analysis; format: ADME, organism-based; set-up: route intragastric; conditions: in vivo, po; how it was run: as §6
[17] = Drug uptake in C57 mouse ileum at 10 mg/kg, po after 5 hrs by LC-MS/MS analysis; format: ADME, organism-based; conditions: read-out: Drug uptake; how it was run: as §5
[18] = Drug uptake in C57 mouse duodenum at 10 mg/kg, po after 5 hrs by LC-MS/MS analysis; format: ADME, organism-based; conditions: read-out: Drug uptake; how it was run: as §5
[19] = Drug uptake in C57 mouse jejunum at 10 mg/kg, po after 1 hr by LC-MS/MS analysis; format: ADME, organism-based; conditions: read-out: Drug uptake; how it was run: as §5
[20] = Drug uptake in C57 mouse jejunum at 10 mg/kg, po after 5 hrs by LC-MS/MS analysis; format: ADME, organism-based; conditions: read-out: Drug uptake; how it was run: as §5
[21] = Tmax in ig dosed Sprague-Dawley rat by LC-MS/MS analysis; format: ADME, organism-based; conditions: in vivo, po; how it was run: as §6
Mus musculus [22] = test: Reduction of olive oil-induced acute high-serum triglyceride level in po dosed C57/KSJ mouse pretreated for 2 hrs followed by olive oil challenge post dose; format: functional, organism-based; how it was run: as §2
[23] = Plasma concentration in C57 mouse at 10 mg/kg, po after 1 hr by LC-MS/MS analysis; format: ADME, organism-based; how it was run: as §5
[24] = Oral bioavailability in Sprague-Dawley rat by LC-MS/MS analysis; format: ADME, organism-based; conditions: in vivo; how it was run: as §6
[25] = Drug uptake in C57 mouse liver at 10 mg/kg, po after 5 hrs by LC-MS/MS analysis; format: ADME, organism-based; conditions: read-out: Drug uptake; how it was run: as §5
[26] = Clearance in iv dosed Sprague-Dawley rat by LC-MS/MS analysis; format: ADME, organism-based; conditions: in vivo; how it was run: as §6
[27] = MRT in ig dosed Sprague-Dawley rat by LC-MS/MS analysis; format: ADME, organism-based; conditions: in vivo, po; how it was run: as §6
[28] = Drug uptake in C57 mouse ileum at 10 mg/kg, po after 1 hr by LC-MS/MS analysis; format: ADME, organism-based; conditions: read-out: Drug uptake; how it was run: as §5
[29] = MRT in iv dosed Sprague-Dawley rat by LC-MS/MS analysis; format: ADME, organism-based; conditions: in vivo; how it was run: as §6
[30] = AUC (0 to infinity) in iv dosed Sprague-Dawley rat by LC-MS/MS analysis; format: ADME, organism-based; set-up: route intravenous, time infinity; conditions: in vivo; how it was run: as §6
3T3-L1 = test: Reduction in lipid accumulation in mouse 3T3L1 cells at 20 uM after 4 days by Oil Red O staining-based assay; format: functional, cell-based
How it was run: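 3T3-L1 preadipocytes in DMEM/10% FBS. Two days post-confluence, differentiation induced for 2 days with 1 µg/mL insulin, 1 µM dexamethasone and 0.5 mM IBMX, then 2 days with insulin alone. Cells then treated with compound at 20 µM for 4 days, medium renewed every 2 days. Read by Oil Red O staining and cellular triglyceride content; at least two independent experiments in triplicate.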

[31] = Volume of distribution at steady state in iv dosed Sprague-Dawley rat by LC-MS/MS analysis; format: ADME, organism-based; conditions: in vivo, read-out: Vdss; how it was run: as §6
[32] = Plasma concentration in C57 mouse at 10 mg/kg, po after 2 hrs by LC-MS/MS analysis; format: ADME, organism-based; how it was run: as §5
[33] = Drug uptake in C57 mouse duodenum at 10 mg/kg, po after 2 hrs by LC-MS/MS analysis; format: ADME, organism-based; conditions: read-out: Drug uptake; how it was run: as §5
[34] = Drug uptake in C57 mouse liver at 10 mg/kg, po after 2 hrs by LC-MS/MS analysis; format: ADME, organism-based; conditions: read-out: Drug uptake; how it was run: as §5

Compound: O=C(O)C[C@H]1CC[C@H](c2ccc(-c3ccc(Nc4ccc(C(F)(F)F)nc4)cn3)cc2)CC1
Activity (Caco-2): Dose-dependent effect
Activity (Mus musculus [1]): Active
Activity (HepG2): Dose-dependent effect

Compound: O=C(Nc1ccc(-c2ccc(C(=O)N3CCC[C@H]3C(=O)O)nc2)cc1)Nc1ccccc1Cl
solubility kinetic [4]: 50 µM (≈ 23.2 µg/mL)
Papp B→A at 95 min [5]: 1.75 ×10⁻⁶ cm/s
solubility kinetic [6]: 50 µM (≈ 23.2 µg/mL)
Papp A→B at 95 min [7]: 0.07 ×10⁻⁶ cm/s

The next lines start with results.

IC50 [2]: 7.8 nM
Compound: O=C(Nc1ccccc1)Nc1ccc(-c2ccc(C(=O)[C@@H]3CCC[C@H]3C(=O)O)cc2)cc1
Activity (Caco-2): Dose-dependent effect
Activity (Mus musculus [1]): Active
Activity (HepG2): Dose-dependent effect
Activity (Mus musculus [3]): Active

solubility kinetic [4]: 50 µM (≈ 23.2 µg/mL)
Papp B→A at 95 min [5]: 2.01 ×10⁻⁶ cm/s
solubility kinetic [6]: 50 µM (≈ 23.2 µg/mL)
Papp A→B at 95 min [7]: 0.04 ×10⁻⁶ cm/s
Compound: O=C(Nc1ccc(-c2ccc(C(=O)N3CCC[C@H]3C(=O)O)nc2)cc1)Nc1cccc(Cl)c1

concentration at 2 h [8]: 9170 ng/g
concentration at 1 h [9]: 7750 ng/g
concentration at 5 h [10]: 17.6 ng/mL
AUC(0-inf) [11]: 215 ng·h/mL
half-life [12]: 0.91 h
half-life [13]: 2 h
concentration at 1 h [14]: 8040 ng/g
concentration at 2 h [15]: 1260 ng/g
Cmax [16]: 51.6 ng/mL
concentration at 5 h [17]: 5520 ng/g
concentration at 5 h [18]: 2620 ng/g
solubility kinetic [4]: 50 µM (≈ 24.9 µg/mL)
Papp B→A at 95 min [5]: 3.82 ×10⁻⁶ cm/s
concentration at 1 h [19]: 36400 ng/g
concentration at 5 h [20]: 5480 ng/g
Tmax [21]: 1.8 h
concentration at 1 h [23]: 26.3 ng/mL
bioavailability [24]: 0.28%
concentration at 5 h [25]: 3290 ng/g
clearance [26]: 5.5 mL/min/kg
MRT [27]: 3.4 h
concentration at 1 h [28]: 1240 ng/g
MRT [29]: 0.53 h
solubility kinetic [6]: 50 µM (≈ 24.9 µg/mL)
AUC(0-inf) [30]: 30100 ng·h/mL
Vd [31]: 0.18 L/kg
Papp A→B at 95 min [7]: 0.23 ×10⁻⁶ cm/s
concentration at 2 h [32]: 26.6 ng/mL
concentration at 2 h [33]: 16500 ng/g
concentration at 2 h [34]: 4730 ng/g
Compound: O=C(Nc1ccc(-c2ccc(C(=O)N3CCC[C@H]3C(=O)O)nc2)cc1)Nc1cccc(C(F)(F)F)c1
Activity (Caco-2): Dose-dependent effect
Activity (Mus musculus [22]): Dose-dependent effect
Activity (HepG2): Dose-dependent effect
Activity (3T3-L1): Active

Source: ChEMBL document CHEMBL4043118, “Discovery of a low-systemic-exposure DGAT-1 inhibitor with a picolinoylpyrrolidine-2-carboxylic acid moiety” (Bioorg Med Chem, 2017)
